Reference: article PMC8414988 (Pediatric blood & cancer, 2021)

What was measured:
[1] = test system: progressive or refractory brain tumors; test: Tumor response assessment; format: in vivo, human
Procedure, shortened: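 Oral once-daily dosing, 21 of 28 days, for up to 26 courses. Response by bi-dimensional MR measurement. CR: all enhancing tumor gone. PR: ≥50% reduction. Both held ≥8 weeks on stable or decreasing corticosteroids. PD: >25% increase from smallest measurement, new lesion, or neurologic worsening. Patients receiving ≥1 dose evaluable.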

[2] = cited from earlier work
[3] = Plasma pharmacokinetics, non-compartmental analysis; format: in vivo, human; details: for AUC(0-t) / Cmax / half-life: human, plasma, po
[4] = human, in vivo, 28 days
[5] = Exposure-toxicity associations; format: in vivo, human; details: course 1

In the case of CC(=O)c1c(C)c2cnc(Nc3ccc(N4CCNCC4)cn3)nc2n(C2CCCC2)c1=O [palbociclib], the objective response ([1]; Stratum I and II) is reported as “No patients on either stratum had an objective response”, the time on treatment ([1]; Stratum II, 3 subjects (2 at 50 mg/m^2 and 1 at 75 mg/m^2)) is reported as 4 courses and the time on treatment ([1]; one patient with GBM, 75 mg/m^2) is reported as 6 courses. For the same compound, the time on treatment ([1]; one patient with anaplastic ependymoma, Stratum I, 75 mg/m^2) was 18 courses, the permeability [2] was “high permeability” and the “Cmax (mean ± SD)” value ([3]; 50 mg/m^2 oral, Day 1 (single dose), N=7) was 69.3 ± 43.7 ng/mL. The “AUC0-Tlast (mean ± SD)” value ([3]; 75 mg/m^2 oral, Day 21 (repeated doses), N=17) was 2219 ± 1086 ng·h/mL, the AUC(0-t) ([3]; 50 mg/m2, AUC0-Tlast (median (range)), 50 mg/m^2 oral, Day 1 (single dose), N=7) was 1160 ng·h/mL and the AUC(0-t) ([3]; 50 mg/m2, AUC0-Tlast (median (range)), 50 mg/m^2 oral, Day 21 (repeated doses), N=6) was 1230 ng·h/mL. For the same compound, the Cmax ([3]; 50 mg/m2, Cmax (median (range)), 50 mg/m^2 oral, Day 1 (single dose), N=7) was 54.9 ng/mL, the Cmax ([3]; 50 mg/m2, Cmax (median (range)), 50 mg/m^2 oral, Day 21 (repeated doses), N=6) was 77.2 ng/mL and the half-life ([3]; 50 mg/m2, Half-life (median (range)), 50 mg/m^2 oral, Day 1 (single dose), N=7) was 13 h. It also gave a half-life ([3]; 50 mg/m2, Half-life (median (range)), 50 mg/m^2 oral, Day 21 (repeated doses), N=6) of 17.4 h, an AUC(0-t) ([3]; 75 mg/m2, AUC0-Tlast (median (range)), 75 mg/m^2 oral, Day 1 (single dose), N=21) of 1830 ng·h/mL and an AUC(0-t) ([3]; 75 mg/m2, AUC0-Tlast (median (range)), 75 mg/m^2 oral, Day 21 (repeated doses), N=17) of 2270 ng·h/mL. It also gave a Cmax ([3]; 75 mg/m2, Cmax (median (range)), 75 mg/m^2 oral, Day 1 (single dose), N=21) of 94 ng/mL, a half-life ([3]; 75 mg/m2, Half-life (median (range)), 75 mg/m^2 oral, Day 1 (single dose), N=21) of 13.3 h and a half-life ([3]; 75 mg/m2, Half-life (median (range)), 75 mg/m^2 oral, Day 21 (repeated doses), N=17) of 14.4 h. It also gave an AUC(0-t) ([3]; 95 mg/m2, AUC0-Tlast (median (range)), 95 mg/m^2 oral, Day 1 (single dose), N=6) of 2410 ng·h/mL, an AUC(0-t) ([3]; 95 mg/m2, AUC0-Tlast (median (range)), 95 mg/m^2 oral, Day 21 (repeated doses), N=2) of 2190 ng·h/mL and a half-life ([3]; 95 mg/m2, Half-life (median (range)), 95 mg/m^2 oral, Day 1 (single dose), N=6) of 14.6 h. For the same compound, the half-life ([3]; 95 mg/m2, Half-life (median (range)), 95 mg/m^2 oral, Day 21 (repeated doses), N=2) was 11.3 h, the “dose dependence of mean Cmax and AUC0-Tlast” value ([3]; within 50 and 95 mg/m^2, single and repeated doses) was “increased in proportional manner” and the “Dose limiting toxicities observed” value [4] was “grade 4 neutropenia and grade 3 thrombocytopenia and dehydration”. For the same compound, the “association of pharmacokinetic variables with thrombocytopenia or lymphopenia” value [5] was “No association was found”.
